Experimental data from different studies.
Compare with care: the assays were run in different laboratories.
MAPK14 T106M: Mitogen-activated protein kinase 14 (MAPK14, Homo sapiens, UniProt Q16539, T106M)
MAPK14: Mitogen-activated protein kinase 14 (MAPK14, Homo sapiens, UniProt Q16539)

| SMILES | target | observed | action | technique | concentration | endpoint | result |
| --- | --- | --- | --- | --- | --- | --- | --- |
| CCN(CC)CCNC(=O)c1c(C)[nH]c(/C=C2\C(=O)Nc3ccc(F)cc32)c1C | MAPK14 T106M | enzyme activity | inhibitor | – | 10 µM | inhibition | 9% |
| CN(c1ccnc(CNc2nc(Nc3ccc4c(c3)CC(=O)N4)ncc2C(F)(F)F)n1)S(C)(=O)=O | MAPK14 | cell-free assay | – | competition with immobilised ligand | 1 µM | remaining binding | 92% |
| Cn1c(=O)n(-c2ccc(C(C)(C)C#N)cc2)c2c3cc(-c4cnc5ccccc5c4)ccc3ncc21 | MAPK14 | enzyme activity | inhibitor | – | 10 µM | remaining activity | 111% |
| CC(C)(C)c1nc(-c2cccc(NS(=O)(=O)c3c(F)cccc3F)c2F)c(-c2ccnc(N)n2)s1 | MAPK14 | enzyme activity | inhibitor | radiometric | 1 µM | remaining activity | 111% |
| CNC(=O)c1cc(Oc2ccc(NC(=O)Nc3ccc(Cl)c(C(F)(F)F)c3)cc2)ccn1 | MAPK14 | enzyme activity | inhibitor | – | 10 µM | inhibition | 84% |
| Cc1ccc(NC(=O)c2ccc(C)c(C(F)(F)F)c2)cc1C#Cc1nn(C2CCC(O)CC2)c2ncnc(N)c12 (stereo not drawn) | MAPK14 T106M | enzyme activity | inhibitor | – | 10 µM | remaining activity | 88% |
| Oc1ccc(-c2nc(-c3ccncc3)c(-c3ccc(F)cc3)[nH]2)cc1 | MAPK14 | cell-free assay | – | – | 0.5 µM | remaining signal | 7.42% |
| N#CC1(c2ccccn2)CCN(Cc2cc(C(=O)N3CCCC3)c(=O)n3ccccc23)CC1 | MAPK14 | cell-free assay | – | competition with immobilised ligand | 1 µM | remaining binding | 86% |
| O=C(Nc1cnn(-c2csc(C(=O)NC3COC3)c2)c1)Nc1c(F)cccc1Cl | MAPK14 | enzyme activity | inhibitor | – | 5 µM | remaining activity | 105% |
| COc1cc(Nc2cnc(C#N)c(O[C@H](C)CN(C)C)n2)ncc1-c1cnn(C)c1 | MAPK14 | enzyme activity | inhibitor | radiometric | 1 µM | remaining activity | 102% |
| CC(C)(C)C(=O)c1sc(NC2CCCCC2)nc1N | MAPK14 | enzyme activity | inhibitor | – | 10 µM | remaining activity | 102% |
| O=C1NC(=O)c2cc(Nc3ccc(F)cc3)c(Nc3ccc(F)cc3)cc21 | MAPK14 | cell-free assay | – | – | 0.5 µM | remaining signal | 88.3% |
| CN([C@@H]1CCc2c(CC(=O)O)c3cc(S(C)(=O)=O)ccc3n2C1)S(=O)(=O)c1ccc(F)cc1 | MAPK14 | cell-free assay | – | competition with immobilised ligand | 1 µM | remaining binding | 100% |
| Nc1ncnc2occ(-c3ccc(NC(=O)Nc4cc(C(F)(F)F)ccc4F)cc3)c12 | MAPK14 | cell-free assay | inhibitor | – | 20 µM | remaining signal | 0% |
| Cc1ccc(Nc2nccc(N(C)c3ccc4c(C)n(C)nc4c3)n2)cc1S(N)(=O)=O | MAPK14 T106M | enzyme activity | inhibitor | – | 0.3 µM | inhibition | 4% |
| COc1cc(-c2cn(C3CCc4c(F)cccc4N(CC(F)(F)F)C3=O)nn2)ccc1-n1cnc(C)c1 (stereo not drawn) | MAPK14 | cell-free assay | – | competition with immobilised ligand | 1 µM | remaining binding | 100% |
| CC(C)c1ccc(NC(=O)c2cccs2)c(-c2nc3ccccc3[nH]c2=O)c1 | MAPK14 | enzyme activity | inhibitor | – | 1 µM | activity vs control | 102% |
| Cc1cc(NC(=O)c2cccc(S(F)(F)(F)(F)F)c2)cc(-n2ccn3nc(-c4cccnc4)cc23)c1 | MAPK14 | cell-free assay | – | competition with immobilised ligand | 1 µM | remaining binding | 100% |
| Cc1cc(NC(=O)c2cccc3cc(-c4cccc5[nH]nc(N)c45)ccc23)ccc1F | MAPK14 | enzyme activity | inhibitor | – | 0.1 µM | activity vs control | 85% |
| CN(C)C1CCN(CC#Cc2nn(C3CCCC3)c3nc(NCc4ccccc4)ncc23)C1 (stereo not drawn) | MAPK14 | enzyme activity | inhibitor | FRET | 10 µM | inhibition | 4% |
| O=C(NCCCC1CCCCC1)c1ccc(CNC(=O)c2cnn(-c3ccccc3)c2C(F)(F)F)cc1 | MAPK14 | cell-free assay | – | competition with immobilised ligand | 0.1 µM | remaining binding | 100% |
